ChEMBL document CHEMBL1275447 (Antimicrob Agents Chemother, 2008)
Converted amounts (≈) assume the structure as drawn.

Key:
[1] = fT>MIC in human infected with Pseudomonas aeruginosa isolate 927 at 500 mg administered as 1 hr infusion; assay type: functional
[2] = fT>MIC in neutropenic mouse infected with Pseudomonas aeruginosa isolate 993 at 500 mg administered as 4 hr infusion; assay type: functional
Procedure, shortened: (§1)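 Mouse fT>MIC was modelled with first-order one-compartment serum PK and 25.2% binding. Mice were neutropenic (cyclophosphamide) with uranyl nitrate renal impairment. Subcutaneous doses were 5.5, 2.25, 4.5, 4.5, 4.5, 4.5, 0.75, 0.375 mg/kg at 0, 0.5, 1.5, 2.5, 3.5, 4.5, 6, 7.5 h per 8-h interval over 24 h.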

[3] = Tmax in Pseudomonas aeruginosa ATCC 27853 infected neutropenic ICR mouse at 50 mg/kg, sc administered as single dose 2 hrs postinfection by HPLC; assay type: ADME, organism-based; set-up: dose 50 mg/kg, route subcutaneous; details: in vivo
Procedure, shortened: (§2)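 Neutropenic mice (cyclophosphamide ip 150 and 100 mg/kg, 4 and 1 days before inoculation) with uranyl nitrate 5 mg/kg ip 3 days before, for renal impairment. Thigh infection with ATCC 27853 at 10⁶ CFU/ml, 0.1 ml per thigh. Single sc doses 2 h later. Intracardiac blood from 6–12 mice per time point, eight time points over 4 h. Serum assayed by HPLC (linear 0.5–40 μg/ml). One-compartment first-order fit.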

[4] = fT>MIC in neutropenic mouse infected with Pseudomonas aeruginosa isolate 1005 at 500 mg administered as 1 hr infusion; assay type: functional
[5] = fT>MIC in neutropenic mouse infected with Pseudomonas aeruginosa isolate 886 at 500 mg administered as 4 hr infusion; assay type: functional; procedure, shortened: as §1
[6] = fT>MIC in neutropenic mouse infected with Pseudomonas aeruginosa isolate 1052 at 500 mg administered as 1 hr infusion; assay type: functional
Procedure, shortened: (§3)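 Free-drug time above MIC simulated from one-compartment mouse serum PK (25.2% protein binding). The mice were cyclophosphamide-neutropenic and uranyl nitrate-renally impaired. Regimen was subcutaneous 10, 15, 2.5, 1.25, 0.5, 0.25 mg/kg at 0, 0.5, 2.5, 4, 5.5, 7 h, repeated every 8 h over 24 h.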

[7] = test system: Pseudomonas aeruginosa; assay: Antibacterial activity against Pseudomonas aeruginosa isolate 1050 by fractionation study; assay type: functional
[8] = fT>MIC in human infected with Pseudomonas aeruginosa isolate 1052 at 500 mg administered as 4 hr infusion; assay type: functional
[9] = fT>MIC in neutropenic mouse infected with Pseudomonas aeruginosa isolate 1082 at 500 mg administered as 1 hr infusion; assay type: functional; procedure, shortened: as §3
[10] = fT>MIC in human infected with Pseudomonas aeruginosa isolate 886 at 500 mg administered as 4 hr infusion; assay type: functional
[11] = test system: Pseudomonas aeruginosa; assay: Antibacterial activity against Pseudomonas aeruginosa isolate 944 by microdilution method; assay type: functional
Procedure, shortened: (§4)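 CLSI broth microdilution in cation-adjusted Mueller-Hinton broth (20–25 mg/liter Ca, 10–12.5 mg/liter Mg). Standard inoculum 10⁵ CFU/ml, incubated in ambient air. Clinical hospital isolates.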

[12] = Clearance in Pseudomonas aeruginosa ATCC 27853 infected neutropenic ICR mouse at 50 mg/kg, sc administered as single dose 2 hrs postinfection; assay type: ADME, organism-based; set-up: dose 50 mg/kg, route subcutaneous; details: in vivo; procedure, shortened: as §2
[13] = fT>MIC in neutropenic mouse infected with Pseudomonas aeruginosa isolate 931 at 500 mg administered as 1 hr infusion; assay type: functional; procedure, shortened: as §3
[14] = test system: Pseudomonas aeruginosa; assay: Antibacterial activity against Pseudomonas aeruginosa isolate 1082 by microdilution method; assay type: functional; procedure, shortened: as §4
[15] = fT>MIC in human infected with Pseudomonas aeruginosa isolate 1082 at 500 mg administered as 1 hr infusion; assay type: functional
[16] = test system: Pseudomonas aeruginosa; assay: Antibacterial activity against Pseudomonas aeruginosa isolate 1060 by microdilution method; assay type: functional; procedure, shortened: as §4
[17] = fT>MIC in neutropenic mouse infected with Pseudomonas aeruginosa isolate 869 at 500 mg administered as 1 hr infusion; assay type: functional; procedure, shortened: as §3
[18] = fT>MIC in human infected with Pseudomonas aeruginosa isolate 1005 at 500 mg administered as 1 hr infusion; assay type: functional
[19] = fT>MIC in neutropenic mouse infected with Pseudomonas aeruginosa isolate 931 at 500 mg administered as 4 hr infusion; assay type: functional; procedure, shortened: as §1
[20] = fT>MIC in human infected with Pseudomonas aeruginosa isolate 1029 at 500 mg administered as 4 hr infusion; assay type: functional
[21] = Elimination rate constant in Pseudomonas aeruginosa ATCC 27853 infected neutropenic ICR mouse at 150 mg/kg, sc administered as single dose 2 hrs postinfection; assay type: ADME, organism-based; set-up: dose 150 mg/kg, route subcutaneous; details: in vivo; procedure, shortened: as §2
[22] = fT>MIC in neutropenic mouse infected with Pseudomonas aeruginosa isolate 869 at 500 mg administered as 4 hr infusion; assay type: functional; procedure, shortened: as §1
[23] = fT>MIC in neutropenic mouse infected with Pseudomonas aeruginosa isolate 944 at 500 mg administered as 1 hr infusion; assay type: functional; procedure, shortened: as §3
[24] = fT>MIC in human infected with Pseudomonas aeruginosa isolate 968 at 500 mg administered as 4 hr infusion; assay type: functional
[25] = fT>MIC in neutropenic mouse infected with Pseudomonas aeruginosa isolate 1062 at 500 mg administered as 4 hr infusion; assay type: functional; procedure, shortened: as §1
[26] = Half-life in Pseudomonas aeruginosa ATCC 27853 infected neutropenic ICR mouse at 50 mg/kg, sc administered as single dose 2 hrs postinfection; assay type: ADME, organism-based; set-up: dose 50 mg/kg, route subcutaneous; details: in vivo; procedure, shortened: as §2
[27] = fT>MIC in neutropenic mouse infected with Pseudomonas aeruginosa isolate 988 at 500 mg administered as 4 hr infusion; assay type: functional; procedure, shortened: as §1
[28] = fT>MIC in human infected with Pseudomonas aeruginosa isolate 896 at 500 mg administered as 1 hr infusion; assay type: functional

C[C@@H](O)[C@H]1C(=O)N2C(C(=O)O)=C(S[C@@H]3CN[C@H](CNS(N)(=O)=O)C3)[C@H](C)[C@H]12 [DORIPENEM]
fT>MIC [1]: 7.5% | fT>MIC [2]: 100% | Tmax [3]: 22.8 min | fT>MIC [4]: 55% | fT>MIC [5]: 100% | fT>MIC [6]: 55% | MIC [7]: 4 µg/mL (≈ 9.51 µM) | fT>MIC [8]: 80% | fT>MIC [9]: 55% | fT>MIC [10]: 100% | MIC [11]: 4 µg/mL (≈ 9.51 µM) | CL/F [12]: 13.1 mL/min/kg | fT>MIC [13]: 30% | MIC [14]: 1 µg/mL (≈ 2.38 µM) | fT>MIC [15]: 55% | MIC [16]: 4 µg/mL (≈ 9.51 µM) | fT>MIC [17]: 90% | fT>MIC [18]: 55% | fT>MIC [19]: 52.5% | fT>MIC [20]: 100% | k el at 2 h [21]: 0.000433 s⁻¹ | fT>MIC [22]: 100% | fT>MIC [23]: 30% | fT>MIC [24]: 0% | fT>MIC [25]: 95% | half-life [26]: 20.4 min | fT>MIC [27]: 0% | fT>MIC [28]: 17.5%
